Laboratory results from PMC7574157 (Investigational new drugs, 2016).

Assays:
patients [1] = details: cited from earlier work
Population PK analysis = format: in vivo, human
Procedure, shortened: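 Oral dosing; patients fasted 1 h before and 2 h after. Sparse plasma samples were taken pre-dose and 1–3 h post-dose on days 29, 43 and 99, with richer sampling on the intermittent schedule. Two-compartment model with first-order absorption and elimination, fitted by first-order conditional estimation with interaction. It estimated clearance, intercompartment clearance, central/peripheral volumes, absorption rate, inter-subject variability and residual error, and explored covariates.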

patients [2] = details: cited from earlier work; remark: listed apart in the source
[3] = GSK458 as mono-therapy, estimate (SD)

For `COc1ncc(-c2ccc3nccc(-c4ccnnc4)c3c2)cc1NS(=O)(=O)c1ccc(F)cc1F` [GSK458], the “Most frequently reported treatment-related adverse events, single agent” value (patients [1]) is listed as “diarrhea, fatigue, nausea, decreased appetite, vomiting, and hyerpglycemia”, the “Maximum tolerated dose (MTD), single agent” value (patients [1]; once daily) is listed as 2.5 mg and the “Clearance, CL/F” value (Population PK analysis; [3]) is listed as 3.88 (1.9) L/h. For the same compound, the “Volume of central compartment Vc/F” value (Population PK analysis; [3]) was 17.81 (17.4) L, the “Volume of peripheral compartment Vp/F” value (Population PK analysis; [3]) was 54.67 (48.7) L and the Vd (Population PK analysis; human, in vivo, oral) was 8.95 L. The clearance (Population PK analysis; human, in vivo, oral) was 54.2 mL/min, the “PK of GSK458 alone versus in combination with trametinib (post hoc estimates)” value (Population PK analysis; in vivo) was “No significant difference was observed” and the Inter-compartment clearance (Population PK analysis; population PK model of GSK458) was 2.71 L/h. For the same compound, the “Inter-individual variability on central volume” value (Population PK analysis; population PK model of GSK458) was roughly 97%, the “Inter-individual variability on clearance” value (Population PK analysis; population PK model of GSK458) was “approximately 53%” and the “Peripheral volume of distribution” value (Population PK analysis; population PK model of GSK458) was 38.4 L.

For `CC(=O)Nc1cccc(-n2c(=O)n(C3CC3)c(=O)c3c(Nc4ccc(I)cc4F)n(C)c(=O)c(C)c32)c1` [trametinib], the “Most frequently reported treatment-related toxicities, single agent” value (patients [2]) is given as “rash or acneiform dermatitis, diarrhea, fatigue, nausea, and vomiting”, the Plasma half-life (patients [2]; no reference given) is given as “five days” and the “Recommended phase II dose (RP2D), single agent” value (patients [2]; once daily) is given as 2 mg.
